Consider 55 compounds from ChEMBL document CHEMBL1130261, “Identification of novel farnesyl protein transferase inhibitors using three-dimensional database searching methods” (J Med Chem, 1997).

Common to all, as to type: protein-complex assay
Experiment [1] concerns the target T1, Protein farnesyltransferase (Homo sapiens, UniProt P49354+P49356). Briefly: Inhibitory activity against recombinant human farnesyltransferase.
In experiment [2] the target is Geranylgeranyl transferase type I (Homo sapiens, UniProt P49354+P53609). In words: Inhibitory activity against Geranylgeranyl transferase type I.
Experiment [3] concerns the target T1, Protein farnesyltransferase. In words: Inhibitory activity against farnesyltransferase (FPT) (20 ug/mL). The procedure, abridged: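 Primary scintillation proximity assay (SPA) following the kit protocol, with a biotinylated substrate peptide bearing the K-Ras carboxy-terminal sequence.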
In experiment [4] the target is Protein farnesyl/geranylgeranyl transferase (Homo sapiens) (UniProt P49354+P49356+P53609). In words: Selectivity was expressed as the ratio of the Geranylgeranyl transferase type I to FPT inhibitory activities (IC50).

pIC50: −log10 of the molar value. A value given as a limit tells only on which side of the number the result lay.

`O=C(Cc1ccncc1)N1CCC(=C2c3ccccc3CSc3ccccc32)CC1`: the pIC50 in experiment [1] was 5.64.

Regarding `Clc1ccc2c(c1)S[C@H](Cn1ccnc1)[C@@H]2OCc1ccc(Cl)c(Cl)c1`, the pIC50 in experiment [2] is 4.89; in experiment [1], 5.92. The inhibition in experiment [3] was 95%. In addition, in experiment [4], the Selectivity ratio came to 10.8.

For the compound `Clc1sccc1CO[C@@H]1c2cc(Br)ccc2S[C@@H]1Cn1ccnc1`, the pIC50 in experiment [2] was 4.85; in experiment [1] it was 5.96. In addition, the inhibition in experiment [3] was found to be 88%. Further, in experiment [4], the Selectivity ratio was found to be 12.9.

Turning to `OC1c2cc(Cl)ccc2SC1Cn1ccnc1` (stereo not given), the pIC50 in experiment [1] was < 4.12.

In the case of `Clc1cccc2c1S[C@H](Cn1ccnc1)[C@@H]2OCc1ccsc1Cl`, in experiment [3], the inhibition was determined as 92%. For the same compound, the pIC50 in experiment [1] was 5.22.

Take `O=C(Cc1cccnc1)N1CCN(C(c2ccc(Cl)cc2)c2ccccn2)CC1` (stereo not given): in experiment [1], the pIC50 was 4.42.

Regarding `Clc1ccc2c(c1)S[C@H](Cn1ccnc1)[C@@H]2OCc1c(Cl)ccc2c1OCO2`, the inhibition in experiment [3] was found to be 80%. Besides, the pIC50 in experiment [1] was 5.49.

Compound `Clc1ccc2c(c1)S[C@H](CN1CCOCC1)[C@@H]2OCc1ccsc1Cl` registered an inhibition in experiment [3] of 2%.

For `Fc1cccc(Cl)c1CO[C@@H]1c2ccc(Cl)cc2S[C@@H]1Cn1ccnc1`, in experiment [3], the inhibition turned out to be 92%. The pIC50 in experiment [1] was 5.36.

Regarding `C=CCO[C@@H]1c2ccc(Cl)cc2S[C@@H]1Cn1ccnc1`, in experiment [3], the inhibition was 88%. Moreover, in experiment [1], the pIC50 was 5.07.

In experiment [3], `Clc1ccc2c(c1)S[C@H](Cn1ccnc1)[C@@H]2OCc1ccsc1Cl` gave an inhibition of 96%. For the same compound, in experiment [1], the pIC50 was 5.64.

For `[O-][S+]1c2cc(Cl)ccc2[C@@H](OCc2ccsc2Cl)[C@H]1Cn1ccnc1` (stereo not given in full), the inhibition in experiment [3] was 79%. For the same compound, the pIC50 in experiment [1] was 4.68.

In experiment [3], `OCc1nccn1C[C@H]1Sc2cc(Cl)ccc2[C@H]1OCc1ccsc1Cl` showed an inhibition of 30%.

Regarding `Clc1sccc1CO[C@@H]1c2ccccc2S[C@@H]1Cn1ccnc1`, the pIC50 in experiment [2] is 4.33; in experiment [1], 5.96. In experiment [3], this compound showed an inhibition of 94%. In experiment [4], the Selectivity ratio was determined as 42.5.

Regarding `CC(C)(C)CC(=O)N1CCC(=C2c3ccc(Cl)cc3CCc3cccnc32)CC1`, the negative-log IC50 (pIC50) in experiment [1] is 5.01.

As for `CC(C)C(CP(=O)(O)C(Cc1ccccc1)NC(=O)OCc1ccccc1)C(=O)N[C@H](Cc1c[nH]c2ccccc12)C(=O)N[C@H](C)C(=O)O` (stereo not given in full), the pIC50 in experiment [1] is 6.00.

Take `O=C(Cc1ccncc1)N1CCC(=C2c3ccccc3CCc3ccccc32)CC1`: the pIC50 in experiment [1] was 5.94.

Take `Clc1sccc1CO[C@@H]1c2cc3c(cc2S[C@@H]1Cn1ccnc1)CCCC3`: in experiment [3], the inhibition was 61%. Besides, the pIC50 in experiment [1] was 4.97.

Take `NC1CCC(C(=O)N2CCC(=C3c4ccc(Cl)cc4CCc4cccnc43)CC2)CC1` (stereo not given): the pIC50 in experiment [1] was 5.30.

Turning to `O=C(Cc1ccccc1)N1CCN(C2c3ccc(Cl)cc3CCc3cccnc32)CC1` (stereo not given), the pIC50 in experiment [1] was 5.57.

Compound `Fc1ccc2c(c1)S[C@H](Cn1ccnc1)[C@@H]2OCc1ccsc1` came in with an inhibition in experiment [3] of 91%. Further, the pIC50 in experiment [1] is 4.87.

As to `O[C@H]1c2cc3c(cc2S[C@H]1Cn1ccnc1)CCCC3`, in experiment [1], the pIC50 is < 4.15.

Turning to `Cc1cccc2c1[C@@H](O)[C@@H](Cn1ccnc1)S2`, the inhibition in experiment [3] came out at 14%. Further, the pIC50 in experiment [1] is 3.58.

Consider `Clc1ccc2c(c1)S[C@H](Cn1ccnc1)[C@@H]2OCc1ccsc1`, for which, in experiment [3], the inhibition was found to be 95%. Besides, the negative logarithm of the IC50 (pIC50) in experiment [1] was 4.80.

With `Clc1ccc2c(c1)S[C@H](Cn1ccnc1)[C@@H]2OCc1cscn1`, the inhibition in experiment [3] came out at 90%. The pIC50 in experiment [1] is 4.97.

`CN1CCC(C2c3ccccc3CCc3cccnc32)CC1` (stereo not given): the pIC50 in experiment [1] is 3.14.

As for `O=C(Nc1ccncc1)N1CCC(=C2c3ccc(Cl)cc3CCc3cccnc32)CC1`, in experiment [1], the pIC50 was 6.06.

In experiment [3], `O=S1(=O)c2cc(Cl)ccc2C(OCc2ccc(Cl)cc2Cl)C1Cn1ccnc1` (stereo not given) returned an inhibition of 60%. In experiment [1], the pIC50 was 4.34.

Take `CC(=O)N1CCN(c2nc(CO[C@@H]3c4cc(C(C)(C)C)ccc4S[C@@H]3Cn3ccnc3)ns2)CC1`: in experiment [2], the pIC50 is < 4.41. Moreover, the inhibition in experiment [3] came to 86%.

On to `O=C(O)c1ccc(C(=O)N2CCC(=C3c4ccc(Cl)cc4CCc4cccnc43)CC2)cc1`, for which the negative logarithm of the IC50 (pIC50) in experiment [1] is 5.28.

In experiment [3], `O[C@@H]1c2cccc(Cl)c2S[C@@H]1Cn1ccnc1` gave an inhibition of 44%.

For the compound `COC(=O)[C@@H](Cc1ccccc1)NC(=O)[C@@H](Cc1c[nH]c2ccccc12)NC(=O)[C@H](Cc1ccccc1)CP(=O)(O)O`, in experiment [1], the negative-log IC50 (pIC50) is 6.15.

With `O=C(Cc1cccnc1)N1CCC(=C2c3ccc(Cl)cc3CCc3cccnc32)CC1`, in experiment [1], the pIC50 is 6.22.

In the case of `O[C@@H]1c2cc(Br)ccc2S[C@@H]1Cn1ccnc1`, the inhibition in experiment [3] is 44%.

Take `Clc1ccc(COC2c3c(Cl)cc(Cl)cc3SC2Cn2ccnc2)c(Cl)c1` (stereo not given): the inhibition in experiment [3] was found to be 60%. Besides, the negative logarithm of the IC50 (pIC50) in experiment [1] was 4.91.

In the case of `Clc1ccc2c(c1)S[C@H](Cn1ccnc1)[C@@H]2OCc1cc(Cl)sc1Cl`, the inhibition in experiment [3] came out at 89%.

In the case of `O=C(Nc1ccccn1)N1CCN(C2c3ccc(Cl)cc3CCc3cccnc32)CC1` (stereo not given), the pIC50 in experiment [1] was 6.02.

In turn, `O[C@@H]1c2ccc(C(F)(F)F)cc2S[C@@H]1Cn1ccnc1` came in with an inhibition in experiment [3] of 42%.

With `FC(F)(F)c1ccc2c(c1)S[C@H](Cn1ccnc1)[C@@H]2OCc1ccsc1Cl`, the inhibition in experiment [3] is 75%. Moreover, the pIC50 in experiment [1] was 4.97.

In the case of `O=C(Cc1ccccc1)N1CCC(=C2c3ccc(Cl)cc3CCc3cccnc32)CC1`, the pIC50 in experiment [1] was 6.10.

`Clc1ccc2c(c1)C(OCc1c(Cl)cccc1Cl)C(Cn1ccnc1)S2` (stereo not given): in experiment [3], the inhibition turned out to be 85%. Also, the pIC50 in experiment [1] was 5.28.

For the compound `Clc1ccc(COC2c3ccc(Cl)cc3SC2Cn2ccnc2)c(Cl)c1` (stereo not given), the inhibition in experiment [3] was found to be 75%. In experiment [1], the pIC50 is 5.27.

For `O=C(Cc1ccccn1)N1CCC(=C2c3ccc(Cl)cc3CCc3cccnc32)CC1`, the pIC50 in experiment [1] was 5.70.

In turn, `Cc1onc(-c2ccccc2)c1CO[C@@H]1c2ccc(Cl)cc2S[C@@H]1Cn1ccnc1` returned an inhibition in experiment [3] of 90%. The negative logarithm of the IC50 (pIC50) in experiment [1] was 5.60.

Take `O=C(Cc1ccncc1)N1CCC(=C2c3ccc(Cl)cc3CCc3ccc[n+]([O-])c32)CC1`: the pIC50 in experiment [1] is 5.68.

As to `O=C(Nc1cccnc1)N1CCN(C2c3ccc(Cl)cc3CCc3cccnc32)CC1` (stereo not given), in experiment [1], the negative-log IC50 (pIC50) is 5.89.

Regarding `O=C(Nc1ccncc1)C1CCN(C2c3ccc(Cl)cc3CCc3cccnc32)CC1` (stereo not given), the pIC50 in experiment [1] was 5.04.

The compound `Fc1ccc2c(c1)[C@@H](OCc1c(F)cccc1Cl)[C@@H](Cn1ccnc1)S2` gave an inhibition in experiment [3] of 94%. In addition, the negative logarithm of the IC50 (pIC50) in experiment [1] was 5.64.

As for `[O-][n+]1ccc(CN2CCC(=C3c4ccccc4CCc4cccnc43)CC2)cc1`, the pIC50 in experiment [1] was 2.74.

As to `OC1c2ccc(Cl)cc2SC1Cn1ccnc1` (stereo not given), the inhibition in experiment [3] turned out to be 58%.

`C=C1CC2C3C=C(Cl)C4=CC(=O)C(Br)CC4(C)C3CCC2(C)[C@@]1(O)C(C)=O` (stereo not given in full): the pIC50 in experiment [1] is 5.74.

The compound `O[C@@H]1c2ccc(F)cc2S[C@@H]1Cn1ccnc1` yielded an inhibition in experiment [3] of 38%.

`O[C@@H]1c2cc(F)ccc2S[C@@H]1Cn1ccnc1` had an inhibition in experiment [3] of 23%.

On to `Clc1ccc2c(c1)C(OCc1ccsc1Cl)C(Cn1ccnc1)S2` (stereo not given), for which, in experiment [3], the inhibition came to 92%. The pIC50 in experiment [1] was 5.60.

In the case of `Fc1ccc2c(c1)[C@@H](OCc1c(Cl)cccc1Cl)[C@@H](Cn1ccnc1)S2`, in experiment [3], the inhibition was determined as 90%. In addition, in experiment [1], the pIC50 was 5.57.

Broadly, the pIC50 is the IC50 on a negative log10 scale, so that one unit is a factor of ten. As a reminder, the inhibition is the percentage by which the read-out fell short of the control. A high value points to a response far below the control.
